Measured values collected from several papers.
Compare with care: the assays were run in different laboratories.
Target: Tyrosine-protein kinase Mer (MERTK, Homo sapiens, UniProt Q12866)
One construct used (Q12866 21-999): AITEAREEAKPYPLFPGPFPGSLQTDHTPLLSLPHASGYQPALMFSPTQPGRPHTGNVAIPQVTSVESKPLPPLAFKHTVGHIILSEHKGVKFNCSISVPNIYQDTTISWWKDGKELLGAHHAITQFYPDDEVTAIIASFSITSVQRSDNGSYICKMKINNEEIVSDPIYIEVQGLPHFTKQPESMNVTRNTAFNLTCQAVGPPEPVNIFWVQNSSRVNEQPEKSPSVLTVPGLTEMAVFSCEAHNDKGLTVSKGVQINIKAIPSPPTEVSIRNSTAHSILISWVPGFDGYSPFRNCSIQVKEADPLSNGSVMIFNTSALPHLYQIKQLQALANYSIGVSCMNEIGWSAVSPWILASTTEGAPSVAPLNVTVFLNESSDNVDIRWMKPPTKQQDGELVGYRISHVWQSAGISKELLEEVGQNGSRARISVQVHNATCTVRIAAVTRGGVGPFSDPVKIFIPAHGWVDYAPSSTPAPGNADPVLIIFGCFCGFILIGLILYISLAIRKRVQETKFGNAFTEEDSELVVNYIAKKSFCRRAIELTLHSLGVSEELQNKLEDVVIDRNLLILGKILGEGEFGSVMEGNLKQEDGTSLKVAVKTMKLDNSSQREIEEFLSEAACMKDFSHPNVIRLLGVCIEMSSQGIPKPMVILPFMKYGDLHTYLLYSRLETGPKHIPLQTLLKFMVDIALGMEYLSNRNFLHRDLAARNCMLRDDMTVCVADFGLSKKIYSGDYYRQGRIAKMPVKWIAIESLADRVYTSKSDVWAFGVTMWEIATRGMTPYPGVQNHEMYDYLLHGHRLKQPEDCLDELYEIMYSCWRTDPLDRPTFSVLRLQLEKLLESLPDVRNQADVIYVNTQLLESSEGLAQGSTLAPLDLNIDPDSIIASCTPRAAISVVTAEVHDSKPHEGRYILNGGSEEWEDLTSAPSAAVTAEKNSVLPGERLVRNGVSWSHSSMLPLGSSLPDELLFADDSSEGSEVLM

| Structure (SMILES) | observed | action | technique | tested at | quantity | value |
| --- | --- | --- | --- | --- | --- | --- |
| Cc1nn(C)cc1-c1nc2c(N3CCN(Cc4ccc(Cl)cc4)CC3)c(Cl)cnc2[nH]1 | binding |  | competition with immobilised ligand | 1 µM | remaining binding | 100% |
| COc1cc(Nc2ncc(F)c(Nc3ccc4c(n3)NC(=O)C(C)(C)O4)n2)cc(OC)c1OC | binding |  | competition with immobilised ligand | 10 µM | inhibition | 100% |
| Nc1ncc(-c2nc(N3CCOCC3)nc(N3CCOCC3)n2)c(C(F)F)n1 | binding |  | competition with immobilised ligand | 10 µM | remaining binding | 87% |
| Cn1cc(-c2cc(F)cc(N3CCn4c(cc5c4CCCC5)C3=O)c2CO)cc(Nc2ccc(N3CCN(C4COC4)CC3)cn2)c1=O | enzyme activity | inhibitor |  | 0.1 µM | inhibition | 11% |
| C#Cc1n[nH]c2c(-c3cn(C(C)c4ccccn4)c(=O)[nH]c3=O)cc(F)cc12 (centres unmarked) | enzyme activity | inhibitor |  | 1 µM | inhibition | 99.6% |
| CC(C)(C)c1cc(C=C(C#N)C#N)cc(Br)c1O | enzyme activity | inhibitor |  | 0.5 µM | remaining activity | 97.3% |
| N#CC1(c2ccccn2)CCN(Cc2cc(C(=O)O)c(=O)n3ccccc23)CC1 | cell-free assay |  | competition with immobilised ligand | 1 µM | remaining binding | 100% |
| O=c1[nH]c2ccccc2n1C1CCN(Cc2ccc(-c3[nH]c4cc5ncnc5cc4nc3-c3ccccc3)cc2)CC1 | cell-free assay |  |  | 0.5 µM | remaining signal | 96.2% |
| Cn1cncc1[C@@](O)(COc1ccc(C#N)cc1-c1ccc(OC(F)(F)F)cc1)c1ccc(C#N)cc1 | cell-free assay |  | competition with immobilised ligand | 1 µM | remaining binding | 69% |
| COc1ncccc1-c1cnn2ccc(N3CCN(C(=O)OC(C)C)CC3)nc12 | binding |  | competition with immobilised ligand | 1 µM | remaining binding | 100% |
| Cn1cc(-c2cccc(N3CCc4c(sc5c4CC(C)(C)C5)C3=O)c2CO)cc(Nc2ccncn2)c1=O | enzyme activity | inhibitor |  | 1 µM | inhibition | 1% |
